Experimental data as given in ChEMBL document CHEMBL1287657, “Synthesis and biological activities of new furo[3,4-b]carbazoles: potential topoisomerase II inhibitors” (Eur J Med Chem, 2010).
Calls of active or inactive are those of the source. The calls are words filed in the database; no cut-off is given here.

Experiments:
[1] = biological target: DNA topoisomerase 2-alpha (Homo sapiens) (UniProt P11388); assay: Inhibition of human topoisomerase 2-mediated relaxation of supercoiled PUC19 DNA at 20 to 50 uM uM after 20 mins using ethidium bromide staining by agarose gel electrophoresis
Sequence of DNA topoisomerase 2-alpha (Homo sapiens) (P11388 whole entry): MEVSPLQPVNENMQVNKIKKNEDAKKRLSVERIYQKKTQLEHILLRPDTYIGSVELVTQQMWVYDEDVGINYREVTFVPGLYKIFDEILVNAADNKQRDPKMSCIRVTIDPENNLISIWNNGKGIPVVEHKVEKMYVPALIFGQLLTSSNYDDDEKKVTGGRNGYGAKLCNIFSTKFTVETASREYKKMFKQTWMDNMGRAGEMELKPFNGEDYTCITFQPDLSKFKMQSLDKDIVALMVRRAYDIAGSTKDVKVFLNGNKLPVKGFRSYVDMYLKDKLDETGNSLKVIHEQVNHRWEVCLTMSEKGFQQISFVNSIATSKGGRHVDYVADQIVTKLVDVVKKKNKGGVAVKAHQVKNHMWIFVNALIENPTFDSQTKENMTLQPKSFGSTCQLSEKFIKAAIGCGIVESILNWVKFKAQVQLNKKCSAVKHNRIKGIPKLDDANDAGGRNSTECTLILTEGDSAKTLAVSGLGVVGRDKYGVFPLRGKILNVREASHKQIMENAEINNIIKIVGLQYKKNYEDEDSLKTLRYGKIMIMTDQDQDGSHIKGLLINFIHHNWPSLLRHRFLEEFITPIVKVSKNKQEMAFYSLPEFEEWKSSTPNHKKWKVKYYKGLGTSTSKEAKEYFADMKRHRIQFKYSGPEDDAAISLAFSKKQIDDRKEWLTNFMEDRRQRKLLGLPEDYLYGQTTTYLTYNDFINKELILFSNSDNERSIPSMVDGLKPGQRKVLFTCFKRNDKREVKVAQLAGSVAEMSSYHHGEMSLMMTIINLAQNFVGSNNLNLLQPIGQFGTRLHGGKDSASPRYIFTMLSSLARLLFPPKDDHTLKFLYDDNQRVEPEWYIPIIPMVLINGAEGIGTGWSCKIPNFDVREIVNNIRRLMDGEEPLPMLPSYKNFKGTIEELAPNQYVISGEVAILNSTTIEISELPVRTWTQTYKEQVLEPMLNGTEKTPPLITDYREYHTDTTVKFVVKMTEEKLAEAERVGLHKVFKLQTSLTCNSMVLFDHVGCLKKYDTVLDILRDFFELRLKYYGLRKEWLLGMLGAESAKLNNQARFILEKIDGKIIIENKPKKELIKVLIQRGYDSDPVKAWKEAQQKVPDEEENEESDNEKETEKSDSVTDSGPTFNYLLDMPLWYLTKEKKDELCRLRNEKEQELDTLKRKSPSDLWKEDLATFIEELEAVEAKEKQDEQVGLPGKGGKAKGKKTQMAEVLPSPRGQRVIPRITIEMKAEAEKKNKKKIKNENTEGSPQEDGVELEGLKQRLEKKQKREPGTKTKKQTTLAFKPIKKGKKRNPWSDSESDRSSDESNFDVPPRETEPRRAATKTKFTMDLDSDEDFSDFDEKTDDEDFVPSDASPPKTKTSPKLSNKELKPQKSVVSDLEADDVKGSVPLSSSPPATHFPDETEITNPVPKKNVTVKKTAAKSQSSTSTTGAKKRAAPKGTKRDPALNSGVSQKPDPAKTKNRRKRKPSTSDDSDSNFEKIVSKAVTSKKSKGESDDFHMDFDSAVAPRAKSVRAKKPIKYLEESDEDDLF
Method in brief: (§1)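 Native supercoiled pUC19 plasmid (350 ng) incubated with 4 units human topoisomerase II, with or without compound at several concentrations; etoposide run as reference. Relaxation/cleavage products separated by gel electrophoresis and scored for supercoiled, relaxed and broken DNA forms.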

HL-60 = assay: Cytotoxicity against human HL60 cells; assay type: functional, cell-based
Calf thymus DNA = assay: Binding affinity to calf thymus DNA assessed as change in melting temperature; assay type: nucleic-acid assay; settings: Bos taurus
[2] = Cytotoxicity against human HL60/MX2 cells; assay type: functional, cell-based
[3] = biological target: DNA topoisomerase 2-alpha (Homo sapiens) (UniProt P11388); assay: Inhibition of human topoisomerase 2-mediated relaxation of supercoiled PUC19 DNA at 1 to 100 uM uM after 20 mins using ethidium bromide staining by agarose gel electrophoresis; method in brief: as §1

O=C1OCc2cc3c([nH]c4ccccc43)c(-c3ccc4c(c3)OCO4)c21
inhibition [1]: inactive

COc1cc(-c2c3c(cc4c2[nH]c2ccccc24)COC3=O)cc(O)c1O
IC50 (HL-60): 150 nM
Activity (Calf thymus DNA): inactive
inhibition [1]: Active
IC50 [2]: 170 nM
inhibition [3]: Active

COc1cc([C@@H]2c3cc4c(cc3[C@@H](O[C@@H]3O[C@@H]5CO[C@@H](C)O[C@H]5[C@H](O)[C@H]3O)[C@H]3COC(=O)[C@H]23)OCO4)cc(OC)c1O
inhibition [1]: Active

COc1cc(-c2c3c(cc4c2[nH]c2ccccc24)COC3=O)cc(OC)c1OC
inhibition [1]: inactive

COc1cc(OC)cc(-c2c3c(cc4c2[nH]c2ccccc24)COC3=O)c1
inhibition [1]: inactive

COc1ccc(-c2c3c(cc4c2[nH]c2ccccc24)COC3=O)cc1
inhibition [1]: inactive

COc1ccc(-c2c3c(cc4c2[nH]c2ccccc24)COC3=O)cc1OC
Activity (Calf thymus DNA): inactive
inhibition [1]: inactive
